{"source": "ChEMBL document CHEMBL3112420", "about": "“Discovery of 8-cyclopentyl-2-[4-(4-methyl-piperazin-1-yl)-phenylamino]-7-oxo-7,8-dihydro-pyrido[2,3-d]pyrimidine-6-carbonitrile (7x) as a potent inhibitor of cyclin-dependent kinase 4 (CDK4) and AMPK-related kinase 5 (ARK5)” (J Med Chem, 2014)", "key": {"[1]": {"target": "Tyrosine-protein kinase Fyn (Homo sapiens, UniProt P06241)", "sequence (P06241 whole entry)": "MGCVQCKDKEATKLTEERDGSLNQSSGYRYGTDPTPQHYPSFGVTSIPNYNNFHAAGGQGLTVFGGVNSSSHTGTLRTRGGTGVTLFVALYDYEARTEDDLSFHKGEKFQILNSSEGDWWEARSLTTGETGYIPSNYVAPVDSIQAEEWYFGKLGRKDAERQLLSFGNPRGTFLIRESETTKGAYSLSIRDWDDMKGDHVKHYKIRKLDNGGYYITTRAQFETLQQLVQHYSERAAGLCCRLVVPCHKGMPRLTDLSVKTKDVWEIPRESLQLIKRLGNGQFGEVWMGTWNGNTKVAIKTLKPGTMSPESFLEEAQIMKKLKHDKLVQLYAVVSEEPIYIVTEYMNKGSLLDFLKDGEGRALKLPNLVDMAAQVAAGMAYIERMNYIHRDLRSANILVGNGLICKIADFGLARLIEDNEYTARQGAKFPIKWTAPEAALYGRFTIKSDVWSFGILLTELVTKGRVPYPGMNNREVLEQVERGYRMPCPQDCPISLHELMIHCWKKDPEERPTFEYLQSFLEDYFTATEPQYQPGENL", "assay": "Inhibition of FYN (unknown origin)"}, "MCF7 [2]": {"system": "MCF7", "assay": "Induction of apoptosis in human MCF7 cells assessed as PARP cleavage at 1 to 10 uM after 24 hrs by Western blotting analysis", "assay_type": "functional, cell-based"}, "[3]": {"target": "Tyrosine-protein kinase ABL1 (Homo sapiens, UniProt P00519)", "sequence (P00519 whole entry)": "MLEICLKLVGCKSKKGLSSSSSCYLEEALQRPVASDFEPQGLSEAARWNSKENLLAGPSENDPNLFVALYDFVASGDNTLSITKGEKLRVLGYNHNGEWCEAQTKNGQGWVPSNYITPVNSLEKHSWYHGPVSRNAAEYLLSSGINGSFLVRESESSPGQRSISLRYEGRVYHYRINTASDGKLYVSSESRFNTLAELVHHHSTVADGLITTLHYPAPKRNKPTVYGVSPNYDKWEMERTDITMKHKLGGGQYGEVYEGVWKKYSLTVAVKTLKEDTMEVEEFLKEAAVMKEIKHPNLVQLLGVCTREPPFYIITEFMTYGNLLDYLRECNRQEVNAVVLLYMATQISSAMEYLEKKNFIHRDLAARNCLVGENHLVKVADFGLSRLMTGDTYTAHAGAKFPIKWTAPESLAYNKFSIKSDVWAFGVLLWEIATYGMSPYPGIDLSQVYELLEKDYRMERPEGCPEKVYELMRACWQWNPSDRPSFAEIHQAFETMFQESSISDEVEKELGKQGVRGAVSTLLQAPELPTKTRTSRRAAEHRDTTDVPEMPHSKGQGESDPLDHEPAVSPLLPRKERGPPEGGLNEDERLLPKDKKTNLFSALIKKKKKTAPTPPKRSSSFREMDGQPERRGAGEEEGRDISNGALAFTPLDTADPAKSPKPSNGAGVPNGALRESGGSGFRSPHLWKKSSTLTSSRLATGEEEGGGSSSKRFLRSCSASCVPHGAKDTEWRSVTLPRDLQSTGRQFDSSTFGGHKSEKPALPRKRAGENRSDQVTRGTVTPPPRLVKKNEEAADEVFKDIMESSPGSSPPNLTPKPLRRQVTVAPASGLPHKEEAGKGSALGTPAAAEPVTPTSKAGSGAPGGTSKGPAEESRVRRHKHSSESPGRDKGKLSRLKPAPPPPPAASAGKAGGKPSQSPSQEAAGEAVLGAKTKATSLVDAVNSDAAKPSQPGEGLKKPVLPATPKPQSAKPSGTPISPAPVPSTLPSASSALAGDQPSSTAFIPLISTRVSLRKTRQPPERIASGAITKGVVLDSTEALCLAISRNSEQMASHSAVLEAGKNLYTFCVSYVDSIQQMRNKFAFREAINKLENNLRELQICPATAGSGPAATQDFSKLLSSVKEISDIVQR", "assay": "Inhibition of ABL (unknown origin)"}, "[4]": {"assay": "Cytotoxicity against human GRANTA-519 cells after 96 hrs by Cell-Titer Blue assay", "assay_type": "functional", "conditions": "Granta-519, 96 h"}, "[5]": {"target": "Receptor-type tyrosine-protein kinase FLT3 (Homo sapiens, UniProt P36888)", "sequence (P36888 whole entry)": "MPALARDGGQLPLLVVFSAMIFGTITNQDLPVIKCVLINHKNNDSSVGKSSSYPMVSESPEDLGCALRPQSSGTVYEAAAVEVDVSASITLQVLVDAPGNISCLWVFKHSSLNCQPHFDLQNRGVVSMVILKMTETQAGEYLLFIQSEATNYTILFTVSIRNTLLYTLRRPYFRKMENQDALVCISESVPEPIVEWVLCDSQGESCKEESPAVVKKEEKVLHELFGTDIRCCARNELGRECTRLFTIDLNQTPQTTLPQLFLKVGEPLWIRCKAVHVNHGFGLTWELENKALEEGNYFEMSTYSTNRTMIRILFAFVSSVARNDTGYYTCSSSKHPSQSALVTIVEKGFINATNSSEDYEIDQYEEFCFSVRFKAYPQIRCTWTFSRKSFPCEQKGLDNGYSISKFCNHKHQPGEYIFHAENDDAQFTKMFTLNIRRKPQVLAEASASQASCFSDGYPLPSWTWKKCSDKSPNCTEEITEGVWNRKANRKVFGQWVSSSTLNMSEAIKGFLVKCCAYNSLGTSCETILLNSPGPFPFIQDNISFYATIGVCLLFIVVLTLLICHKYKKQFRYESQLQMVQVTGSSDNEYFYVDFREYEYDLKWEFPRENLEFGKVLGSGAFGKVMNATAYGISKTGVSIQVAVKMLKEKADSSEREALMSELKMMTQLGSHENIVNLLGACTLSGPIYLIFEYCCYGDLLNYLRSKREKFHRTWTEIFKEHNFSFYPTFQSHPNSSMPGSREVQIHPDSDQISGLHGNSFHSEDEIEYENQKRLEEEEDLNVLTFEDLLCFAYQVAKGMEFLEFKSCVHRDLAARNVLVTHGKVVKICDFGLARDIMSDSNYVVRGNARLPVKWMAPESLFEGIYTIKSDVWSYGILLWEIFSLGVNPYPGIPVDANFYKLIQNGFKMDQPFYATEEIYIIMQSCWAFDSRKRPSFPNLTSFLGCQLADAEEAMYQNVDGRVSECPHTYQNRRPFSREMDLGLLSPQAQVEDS", "assay": "Inhibition of FLT3 (unknown origin)"}, "SK-OV-3": {"system": "SK-OV-3", "assay": "Cytotoxicity against human SKOV3 cells after 96 hrs by Cell-Titer Blue assay", "assay_type": "functional", "conditions": "SK-OV-3, 96 h"}, "MDA-MB-231 [6]": {"system": "MDA-MB-231", "assay": "Induction of apoptosis in human MDA-MB-231 cells assessed as PARP cleavage at 1 to 10 uM after 24 hrs by Western blotting analysis", "assay_type": "functional, cell-based"}, "[7]": {"assay": "Cytotoxicity against human SNU449 cells after 96 hrs by Cell-Titer Blue assay", "assay_type": "functional", "conditions": "SNU-449, 96 h"}, "[8]": {"assay": "Cytotoxicity against human DLD1 cells after 96 hrs by Cell-Titer Blue assay", "assay_type": "functional", "conditions": "DLD-1, 96 h"}, "MDA-MB-468": {"system": "MDA-MB-468", "assay": "Cytotoxicity against human MDA-MB-468 cells after 96 hrs by Cell-Titer Blue assay", "assay_type": "functional", "conditions": "MDA-MB-468, 96 h"}, "[9]": {"assay": "Cytotoxicity against human SNU475 cells after 96 hrs by Cell-Titer Blue assay", "assay_type": "functional", "conditions": "SNU-475, 96 h"}, "[10]": {"target": "Fibroblast growth factor receptor 1 (Homo sapiens, UniProt P11362)", "sequence (P11362 whole entry)": "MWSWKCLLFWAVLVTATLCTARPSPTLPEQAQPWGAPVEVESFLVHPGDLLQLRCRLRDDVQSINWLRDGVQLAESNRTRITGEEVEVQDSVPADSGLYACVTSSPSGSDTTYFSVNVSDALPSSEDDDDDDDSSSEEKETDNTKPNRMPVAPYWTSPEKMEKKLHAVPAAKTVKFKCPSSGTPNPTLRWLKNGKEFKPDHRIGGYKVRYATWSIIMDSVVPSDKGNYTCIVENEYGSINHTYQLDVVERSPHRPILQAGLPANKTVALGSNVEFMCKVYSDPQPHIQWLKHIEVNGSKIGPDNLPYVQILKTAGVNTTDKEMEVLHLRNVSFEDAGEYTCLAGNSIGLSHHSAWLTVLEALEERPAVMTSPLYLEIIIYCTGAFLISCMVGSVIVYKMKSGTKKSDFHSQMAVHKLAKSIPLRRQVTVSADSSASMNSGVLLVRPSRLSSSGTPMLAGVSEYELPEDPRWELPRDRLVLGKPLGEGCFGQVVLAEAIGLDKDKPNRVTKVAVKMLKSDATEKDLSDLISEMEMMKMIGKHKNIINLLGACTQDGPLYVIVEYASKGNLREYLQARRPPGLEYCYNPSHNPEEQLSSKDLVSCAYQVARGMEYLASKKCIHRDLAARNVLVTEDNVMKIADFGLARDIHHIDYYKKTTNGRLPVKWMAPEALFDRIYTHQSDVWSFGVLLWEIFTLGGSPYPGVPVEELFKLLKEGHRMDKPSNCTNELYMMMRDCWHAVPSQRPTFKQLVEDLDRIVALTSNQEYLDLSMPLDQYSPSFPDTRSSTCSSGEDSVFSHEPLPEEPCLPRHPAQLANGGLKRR", "assay": "Inhibition of FGFR1 (unknown origin)"}, "[11]": {"target": "Platelet-derived growth factor receptor beta (Homo sapiens, UniProt P09619)", "assay": "Inhibition of PDGFRbeta (unknown origin)"}, "[12]": {"assay": "Cytotoxicity against human SKBR3 cells after 96 hrs by Cell-Titer Blue assay", "assay_type": "functional", "conditions": "SK-BR-3, 96 h"}, "COLO 205": {"system": "COLO 205", "assay": "Cytotoxicity against human COLO205 cells after 96 hrs by Cell-Titer Blue assay", "assay_type": "functional", "conditions": "COLO 205, 96 h"}, "[13]": {"assay": "Cytotoxicity against human Capan1 cells after 96 hrs by Cell-Titer Blue assay", "assay_type": "functional", "conditions": "CAPAN-1, 96 h"}, "[14]": {"assay": "Cytotoxicity against human BT20 cells after 96 hrs by Cell-Titer Blue assay", "assay_type": "functional", "conditions": "BT-20, 96 h"}, "[15]": {"target": "T1, Cyclin-dependent kinase 4/cyclin D1 (Homo sapiens) (UniProt P11802+P24385)", "assay": "Inhibition of recombinant CDK4/cyclinD1 in human MDA-MB-231 cells assessed as inhibition of retinoblastoma phosphorylation at Ser780 at 0.5 to 5 uM after 24 hrs by Western blotting analysis", "assay_type": "cell-based", "how_it_was_run": "(§1)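 Breast carcinoma cells were given increasing concentrations for 24 h. Total lysates (100 μg, 10% SDS-PAGE) were immunoblotted with antibodies against Ser780-phosphorylated and non-phosphorylated RB. Bands were read on an infrared scanning system.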"}, "MDA-MB-231 [16]": {"system": "MDA-MB-231", "assay": "Inhibition of PI3K in human MDA-MB-231 cells assessed as inhibition of Akt phosphorylation at Ser473 at 0.1 to 10 uM after 24 hrs by Western blotting analysis", "assay_type": "cell-based", "how_it_was_run": "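Total lysates (100 μg) were run on 10% SDS-PAGE and immunoblotted for Ser473-phosphorylated and total AKT, with GAPDH as loading control. Detection used infrared-dye secondary antibodies.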"}, "MDA-MB-157": {"system": "MDA-MB-157", "assay": "Cytotoxicity against human MDA-MB-157 cells after 96 hrs by Cell-Titer Blue assay", "assay_type": "functional", "conditions": "MDA-MB-157, 96 h"}, "[17]": {"target": "Cyclin-dependent kinase 4/cyclin D1 (Homo sapiens, UniProt P11802)", "sequence (P11802 whole entry)": "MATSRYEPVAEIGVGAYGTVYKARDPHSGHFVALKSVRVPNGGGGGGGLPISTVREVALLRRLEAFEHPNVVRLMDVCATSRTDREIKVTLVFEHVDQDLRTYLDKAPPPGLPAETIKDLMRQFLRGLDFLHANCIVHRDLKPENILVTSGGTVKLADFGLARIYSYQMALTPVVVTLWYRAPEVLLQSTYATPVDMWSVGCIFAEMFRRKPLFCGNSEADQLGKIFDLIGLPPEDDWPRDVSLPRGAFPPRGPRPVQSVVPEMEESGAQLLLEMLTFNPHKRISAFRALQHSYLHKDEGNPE", "sequence (P24385 whole entry, further chain)": "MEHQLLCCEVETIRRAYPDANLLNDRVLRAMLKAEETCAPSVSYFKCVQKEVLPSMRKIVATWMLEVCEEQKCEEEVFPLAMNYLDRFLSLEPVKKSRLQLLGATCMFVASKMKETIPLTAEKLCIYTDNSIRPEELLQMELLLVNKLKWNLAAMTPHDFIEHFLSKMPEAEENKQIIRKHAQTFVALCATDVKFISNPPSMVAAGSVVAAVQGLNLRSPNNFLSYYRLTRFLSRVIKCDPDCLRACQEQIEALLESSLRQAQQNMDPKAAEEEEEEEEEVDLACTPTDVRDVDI", "assay": "Inhibition of CDK4/cyclinD1 (unknown origin)", "assay_type": "protein-complex assay"}, "HeLa": {"system": "HeLa", "assay": "Cytotoxicity against human HeLa cells after 96 hrs by Cell-Titer Blue assay", "assay_type": "functional"}, "NCI-N87": {"system": "NCI-N87", "assay": "Cytotoxicity against human NCI-N87 cells after 96 hrs by Cell-Titer Blue assay", "assay_type": "functional", "conditions": "NCI-N87, 96 h"}, "MCF7 [18]": {"system": "MCF7", "assay": "Induction of apoptosis in human MCF7 cells assessed as PARP cleavage after 24 hrs by Western blotting analysis", "assay_type": "functional, cell-based"}, "SW480": {"system": "SW480", "assay": "Cytotoxicity against human SW480 cells after 96 hrs by Cell-Titer Blue assay", "assay_type": "functional", "conditions": "SW480, 96 h"}, "[19]": {"target": "T1, Cyclin-dependent kinase 4/cyclin D1 (Homo sapiens)", "assay": "Inhibition of recombinant CDK4/cyclinD1 in human MCF7 cells assessed as inhibition of retinoblastoma phosphorylation at Ser780 at 0.5 to 5 uM after 24 hrs by Western blotting analysis", "assay_type": "cell-based", "how_it_was_run": "as §1"}, "[20]": {"assay": "Cytotoxicity against human Z138C cells after 96 hrs by Cell-Titer Blue assay", "assay_type": "functional"}, "MCF7 [21]": {"system": "MCF7", "assay": "Cell cycle arrest in human MCF7 cells assessed as accumulation at sub-G1 phase at 0.5 to 1 uM after 48 hrs by propidium iodide staining-based flow cytometric analysis", "assay_type": "functional"}, "NCI-H417": {"system": "NCI-H417", "assay": "Cytotoxicity against human NCI-N417 cells after 96 hrs by Cell-Titer Blue assay", "assay_type": "functional", "conditions": "NCI-H417, 96 h"}, "MDA-MB-231 [22]": {"system": "MDA-MB-231", "assay": "Antitumor activity against human MDA-MB-231 cells xenografted in NCR nude mouse assessed as decrease in tumor weight at 50 mg/kg, ip […] administered on alternative days measured every 2 days up to 21 days", "assay_type": "functional, organism-based", "set-up": "dose 50 mg/kg", "how_it_was_run": "(§2)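 MDA-MB-231 cells orthotopically implanted into mammary fat pads of 6–8 week old female nude mice (n=11 per group). Dosing began when average tumour volume reached 100 mm3. Lactate salt in PBS or vehicle was given intraperitoneally every other day (Q2D). Tumour volumes and body weights were recorded every 2 days over 21 days; mean ± SEM.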"}, "HCT-15": {"system": "HCT-15", "assay": "Cytotoxicity against human HCT15 cells after 96 hrs by Cell-Titer Blue assay", "assay_type": "functional", "conditions": "HCT-15, 96 h"}, "[23]": {"assay": "Toxicity in CD-1 mouse […] assessed as survival rate at 200 mg/kg, ip administered for 5 days measured after 10 days", "assay_type": "organism-based", "set-up": "dose 200 mg/kg, route intraperitoneal", "conditions": "in vivo", "how_it_was_run": "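Female CD-1 mice (n=3) were given 200 mg/kg ip on 5 consecutive days. They were then monitored for signs of toxicity, with survival followed beyond 10 days after injection. This came after an initial single-dose test at 100 or 200 mg/kg ip with 7-day monitoring.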"}, "Mus musculus [24]": {"system": "Mus musculus", "assay": "Toxicity in CD-1 mouse xenografted with human MDA-MB-231 cells assessed as weight loss at 100 to 200 mg/kg, ip measured for 7 days", "assay_type": "organism-based", "set-up": "dose 100-200 mg/kg, route intraperitoneal", "conditions": "in vivo, 168 h"}, "MDA-MB-231 [25]": {"system": "MDA-MB-231", "assay": "Cell cycle arrest in human MDA-MB-231 cells assessed as accumulation at sub-G1 phase at 0.5 to 1 uM after 48 hrs by propidium iodide staining-based flow cytometric analysis", "assay_type": "functional"}, "Mus musculus [26]": {"system": "Mus musculus", "assay": "Toxicity in NCR nude mouse xenografted with human MDA-MB-231 cells assessed as weight loss at 50 mg/kg, ip […] administered on alternative days measured every 2 days up to 21 days", "assay_type": "organism-based", "set-up": "dose 50 mg/kg, route intraperitoneal", "conditions": "in vivo", "how_it_was_run": "as §2"}, "[27]": {"assay": "Cytotoxicity against human HCC1428 cells after 96 hrs by Cell-Titer Blue assay", "assay_type": "functional", "conditions": "HCC1428, 96 h"}, "[28]": {"assay": "Cytotoxicity against human HFL cells after 96 hrs by Cell-Titer Blue assay", "assay_type": "cell-based"}, "MDA-MB-231 [29]": {"system": "MDA-MB-231", "assay": "Antitumor activity against ip dosed human MDA-MB-231 cells xenografted in NCR nude mouse assessed as inhibition of tumor growth administered as […] on alternative days measured every 2 days up to 21 days", "assay_type": "functional, organism-based", "how_it_was_run": "as §2"}}, "note": "The source made the active and inactive calls. The calls are words filed in the database; no cut-off is given here."}
{"smiles": "CN1CCN(c2ccc(Nc3ncc4cc(C#N)c(=O)n(C5CCCC5)c4n3)cc2)CC1", "note": "[NARAZACICLIB]", "values": [{"measurement": "IC50", "setting": "[1]", "result": 11.1, "unit": "nM"}, {"measurement": "Activity", "setting": "MCF7 [2]", "result": "Active"}, {"measurement": "IC50", "setting": "[3]", "result": 53.3, "unit": "nM"}, {"measurement": "GI50", "setting": "[4]", "result": 25, "unit": "nM"}, {"measurement": "IC50", "setting": "[5]", "result": 12.2, "unit": "nM"}, {"measurement": "GI50", "setting": "SK-OV-3", "result": 750, "unit": "nM"}, {"measurement": "Activity", "setting": "MDA-MB-231 [6]", "result": "Active"}, {"measurement": "GI50", "setting": "[7]", "result": 750, "unit": "nM"}, {"measurement": "GI50", "setting": "[8]", "result": 100, "unit": "nM"}, {"measurement": "GI50", "setting": "MDA-MB-468", "result": 2000, "unit": "nM"}, {"measurement": "GI50", "setting": "[9]", "result": 300, "unit": "nM"}, {"measurement": "IC50", "setting": "[10]", "result": 26, "unit": "nM"}, {"measurement": "IC50", "setting": "[11]", "result": 26, "unit": "nM"}, {"measurement": "GI50", "setting": "[12]", "result": 150, "unit": "nM"}, {"measurement": "GI50", "setting": "COLO 205", "result": 100, "unit": "nM"}, {"measurement": "GI50", "setting": "[13]", "result": 500, "unit": "nM"}, {"measurement": "GI50", "setting": "[14]", "result": 100, "unit": "nM"}, {"measurement": "inhibition", "setting": "[15]", "result": "Active"}, {"measurement": "inhibition", "setting": "MDA-MB-231 [16]", "result": "Active"}, {"measurement": "GI50", "setting": "MDA-MB-157", "result": 1000, "unit": "nM"}, {"measurement": "IC50", "setting": "[17]", "result": 3.8, "unit": "nM"}, {"measurement": "GI50", "setting": "HeLa", "result": 750, "unit": "nM"}, {"measurement": "GI50", "setting": "NCI-N87", "result": 900, "unit": "nM"}, {"measurement": "Activity", "setting": "MCF7 [18]", "result": "Dose-dependent effect"}, {"measurement": "GI50", "setting": "SW480", "result": 90, "unit": "nM"}, {"measurement": "inhibition", "setting": "[19]", "result": "Active"}, {"measurement": "GI50", "setting": "[20]", "result": 25, "unit": "nM"}, {"measurement": "Activity", "setting": "MCF7 [21]", "result": "Active"}, {"measurement": "GI50", "setting": "NCI-H417", "result": 250, "unit": "nM"}, {"measurement": "Activity", "setting": "MDA-MB-231 [22]", "result": "Active"}, {"measurement": "GI50", "setting": "HCT-15", "result": 300, "unit": "nM"}, {"measurement": "survival at 240 h", "setting": "[23]", "result": 100, "unit": "%"}, {"measurement": "Activity", "setting": "Mus musculus [24]", "result": "Non-toxic"}, {"measurement": "Activity", "setting": "MDA-MB-231 [25]", "result": "Active"}, {"measurement": "Activity", "setting": "Mus musculus [26]", "result": "Non-toxic"}, {"measurement": "GI50", "setting": "[27]", "result": 300, "unit": "nM"}, {"measurement": "GI50 at 96 h", "setting": "[28]", "result": 5, "unit": "µM"}, {"measurement": "inhibition", "setting": "MDA-MB-231 [29]", "result": "Dose-dependent effect"}]}
